Activity calls are given as the source filed them. The rule behind the calls is not given here.
What was measured:
Saccharomyces cerevisiae [1] = assay: Antifungal activity against Saccharomyces cerevisiae BY4741 harboring MTF1 YMR228W mutant gene by spectrophotometry; type: functional
How it was run: (§1)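 Haploid MATa BY4741 KanMX4 deletion strains pinned from frozen stocks into YPD + G418 (150 mg/liter), grown 3 days at 28°C to confluence, then pin-replicated into SC liquid with no drug or sordarin derivative GM193663 (2 ng/ml sensitivity; 62.5 ng/ml resistance). 28°C, OD595 read every 24 h for 5 days; growth scored relative to wild type on same plate and to untreated mutant.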

Saccharomyces cerevisiae [2] = assay: Antifungal activity against Saccharomyces cerevisiae BY4741 harboring CPR6 YLR216C mutant gene by spectrophotometry; type: functional
How it was run: (§2)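 Screen of BY4741 KanMX4 deletion strains pre-grown 3 days at 28°C in YPD with G418 (150 mg/liter), then pinned into liquid SC containing GM193663. The sensitivity screen used 2 ng/ml; the resistance screen used 62.5 ng/ml, with validation at 62.5, 125 and 500 ng/ml. OD595 was read every 24 h over 5 days at 28°C. Growth was scored relative to wild type and to drug-free controls. Retests were at least in duplicate.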

Saccharomyces cerevisiae [3] = assay: Antifungal activity against Saccharomyces cerevisiae BY4741 harboring SHE2 YKL130C mutant gene by spectrophotometry; type: functional; how it was run: as §1
Saccharomyces cerevisiae [4] = assay: Antifungal activity against Saccharomyces cerevisiae BY4741 harboring DIA4 YHR011W mutant gene by spectrophotometry; type: functional; how it was run: as §2
Saccharomyces cerevisiae [5] = assay: Antifungal activity against Saccharomyces cerevisiae BY4741 harboring MGT1 YDL200C mutant gene by spectrophotometry; type: functional; how it was run: as §2
Saccharomyces cerevisiae [6] = assay: Antifungal activity against Saccharomyces cerevisiae BY4741 harboring MUP3 YHL036W mutant gene by spectrophotometry; type: functional; how it was run: as §1
Saccharomyces cerevisiae [7] = assay: Antifungal activity against Saccharomyces cerevisiae BY4741 harboring MIP6 YHR015W mutant gene by spectrophotometry; type: functional; how it was run: as §2
Saccharomyces cerevisiae [8] = assay: Antifungal activity against Saccharomyces cerevisiae BY4741 harboring LYS14 YDR034C mutant gene by spectrophotometry; type: functional; how it was run: as §2
Saccharomyces cerevisiae [9] = assay: Antifungal activity against Saccharomyces cerevisiae BY4741 harboring BEM2 YER155C mutant gene by spectrophotometry; type: functional; how it was run: as §2
Saccharomyces cerevisiae [10] = assay: Antifungal activity against Saccharomyces cerevisiae BY4741 harboring QRI7 YDL104C mutant gene by spectrophotometry; type: functional; how it was run: as §1
Saccharomyces cerevisiae [11] = assay: Antifungal activity against Saccharomyces cerevisiae BY4741 harboring EAF3 YPR023C mutant gene by spectrophotometry; type: functional; how it was run: as §2
Saccharomyces cerevisiae [12] = assay: Antifungal activity against Saccharomyces cerevisiae BY4741 harboring RAM1 YDL090C mutant gene by spectrophotometry; type: functional; how it was run: as §1
Saccharomyces cerevisiae [13] = assay: Antifungal activity against Saccharomyces cerevisiae BY4741 harboring AFG3 YER017C mutant gene assessed as reduction in fungal growth at 2 ng/ml by spectrophotometry; type: functional, organism-based
How it was run: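 Haploid BY4741 KanMX4 deletion strains pre-grown in YPD with G418 (150 mg/liter) for 3 days at 28°C. They were then pin-replicated into liquid SC with sordarin derivative GM193663 at 2 ng/ml, or without drug. Plates were incubated at 28°C and OD595 read every 24 h for 5 days. Growth was scored against wild type on the same plate and against the drug-free mutant. Hits were retested at least in duplicate.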

Saccharomyces cerevisiae [14] = assay: Antifungal activity against Saccharomyces cerevisiae BY4741 assessed as reduction in fungal growth up to 500 ng/ml for 72 hrs by spectrophotometry; type: functional, organism-based
How it was run: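 BY4741 grown overnight in SC (synthetic complete) medium, then inoculated into microtiter wells of SC medium containing successive twofold dilutions of sordarin starting at 500 ng/ml (range 0–500 ng/ml). Cultures incubated at 28°C, and growth followed as a growth inhibition curve.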

Saccharomyces cerevisiae [15] = assay: Antifungal activity against Saccharomyces cerevisiae BY4741 harboring deletion mutation in dph1 gene at 300 to 500 ng/ml after 24 hrs by liquid growth assay; type: functional
Saccharomyces cerevisiae [16] = assay: Antifungal activity against Saccharomyces cerevisiae BY4741 harboring YLR125W mutation in unknown gene by spectrophotometry; type: functional
How it was run: (§3)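 Deletion strains from the nonessential haploid MATa BY4741 collection (KanMX4 replacement) were grown in YPD with G418 at 28°C for 3 days, then pinned into liquid SC with or without sordarin derivative GM193663 (2 ng/ml for sensitivity, 62.5 ng/ml for resistance). Cultures were kept at 28°C and read at OD595 every 24 h for 5 days. Growth was scored against wild type on the same plate and against the drug-free control. Hits were retested at least in duplicate.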

Saccharomyces cerevisiae [17] = assay: Antifungal activity against Saccharomyces cerevisiae BY4741 harboring YOL079W mutation in unknown gene by spectrophotometry; type: functional; how it was run: as §3
Saccharomyces cerevisiae [18] = assay: Antifungal activity against Saccharomyces cerevisiae BY4741 harboring DLT1 YMR126C mutant gene by spectrophotometry; type: functional; how it was run: as §2
Saccharomyces cerevisiae [19] = assay: Antifungal activity against Saccharomyces cerevisiae BY4741 harboring YGR228W mutation in unknown gene by spectrophotometry; type: functional; how it was run: as §3
Saccharomyces cerevisiae [20] = assay: Antifungal activity against Saccharomyces cerevisiae BY4741 harboring YBR141C mutation in unknown gene by spectrophotometry; type: functional; how it was run: as §1

Which MIC (Saccharomyces cerevisiae [1]) does the source give for `CO[C@H]1[C@@H](O)[C@H](O)[C@H](OC[C@@]23C[C@@H]4[C@H](C)CC[C@H]4[C@@]4(C=O)CC2C=C(C(C)C)[C@@]34C(=O)O)O[C@@H]1C` [SORDARIN] here?
The MIC was over 0.125 µg/mL.

What about the MIC (Saccharomyces cerevisiae [2]) of the same compound?
Its MIC is over 0.125 µg/mL.

And the MIC (Saccharomyces cerevisiae [3])?
Its MIC is over 0.125 µg/mL.

What about the MIC (Saccharomyces cerevisiae [4]) of the same compound?
The MIC was over 0.0625 µg/mL.

And the MIC (Saccharomyces cerevisiae [5])?
The MIC was over 0.125 µg/mL.

And the MIC (Saccharomyces cerevisiae [6])?
The MIC was over 0.5 µg/mL.

What about the MIC (Saccharomyces cerevisiae [7]) of the same compound?
Its MIC is over 0.5 µg/mL.

What about the MIC (Saccharomyces cerevisiae [8]) of the same compound?
The MIC was over 0.5 µg/mL.

What about the MIC (Saccharomyces cerevisiae [9]) of the same compound?
Its MIC is over 0.5 µg/mL.

And the MIC (Saccharomyces cerevisiae [10])?
Its MIC is over 0.125 µg/mL.

And the MIC (Saccharomyces cerevisiae [11])?
Its MIC is over 0.5 µg/mL.

And the MIC (Saccharomyces cerevisiae [12])?
The MIC was over 0.5 µg/mL.

What about the Activity (Saccharomyces cerevisiae [13]) of the same compound?
The Activity was “Active”.

What about the Activity (Saccharomyces cerevisiae [14]) of the same compound?
Its Activity is “Active”.

What about the Activity (Saccharomyces cerevisiae [15]) of the same compound?
Its Activity is 50%.

And the MIC (Saccharomyces cerevisiae [16])?
The MIC was over 0.125 µg/mL.

What about the MIC (Saccharomyces cerevisiae [17]) of the same compound?
The MIC was over 0.5 µg/mL.

And the MIC (Saccharomyces cerevisiae [18])?
The MIC was over 0.125 µg/mL.

What about the MIC (Saccharomyces cerevisiae [19]) of the same compound?
Its MIC is over 0.5 µg/mL.

And the MIC (Saccharomyces cerevisiae [20])?
The MIC was over 0.5 µg/mL.

— ChEMBL document CHEMBL1275408, “A chemical genomic screen in Saccharomyces cerevisiae reveals a role for diphthamidation of translation elongation factor 2 in inhibition of protein synthesis by sordarin” (2008)
